# In ChEMBL document CHEMBL1150775, “Synthesis and evaluation of estrogen agonism of diaryl 4,5-dihydroisoxazoles, 3-hydroxyketones, 3-methoxyketones, and 1,3-diketones: a compound set forming a 4D molecular library” (J Med Chem, 2008):
# Values joined by “and” are separate entries in the source; they are usually repeats but may differ in a detail not shown here. Equal entries are not always repeated.
# Experiments:
# [1] = biological target: Estrogen receptor beta (Homo sapiens) (UniProt Q92731); assay: Activation of human estrogen receptor beta expressed in HEK293 cells at 10 uM beta-galactosidase reporter gene assay relative to 3,17-beta-estradiol; format: cell-based
# Procedure, shortened: (§1)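 HEK293 cells seeded a day ahead in phenol-free DMEM with 5% delipidated FBS. Calcium phosphate transfection for 4 h with 5 ng ERα or ERβ expression vector, 75 ng pERE2TATA-LUC reporter and 20 ng pCMVβ control. Test compound at 10 µM (vehicle 0.1% v/v) for 24 h. Luciferase normalized to β-galactosidase. Activity = 100% × (test − vehicle)/(10 nM E2 − vehicle). Mean of ≥3 independent transfections.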
# [2] = biological target: T1, Estrogen receptor (Homo sapiens) (UniProt P03372); assay: Activation of human estrogen receptor alpha expressed in HEK293 cells at 10 uM by beta-galactosidase reporter gene assay relative to 3,17 beta-estradiol; format: cell-based; procedure, shortened: as §1
# T1 sequence (whole entry): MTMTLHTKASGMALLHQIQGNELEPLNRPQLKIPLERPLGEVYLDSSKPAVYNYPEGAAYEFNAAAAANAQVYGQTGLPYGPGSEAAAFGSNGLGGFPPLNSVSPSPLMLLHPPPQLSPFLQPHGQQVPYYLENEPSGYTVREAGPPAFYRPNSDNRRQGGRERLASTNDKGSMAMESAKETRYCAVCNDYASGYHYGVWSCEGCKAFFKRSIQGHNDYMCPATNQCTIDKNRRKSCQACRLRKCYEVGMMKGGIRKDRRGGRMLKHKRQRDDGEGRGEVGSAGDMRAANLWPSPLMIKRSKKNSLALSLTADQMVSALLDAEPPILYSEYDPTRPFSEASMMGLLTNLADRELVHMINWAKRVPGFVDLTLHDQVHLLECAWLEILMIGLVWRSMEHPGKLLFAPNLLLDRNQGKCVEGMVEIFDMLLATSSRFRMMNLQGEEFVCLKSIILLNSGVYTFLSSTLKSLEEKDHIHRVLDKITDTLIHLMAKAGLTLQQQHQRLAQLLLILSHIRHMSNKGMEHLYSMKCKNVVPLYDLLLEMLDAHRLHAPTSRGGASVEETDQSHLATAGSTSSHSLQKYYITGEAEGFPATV
# Sequence of Estrogen receptor beta (Homo sapiens) (Q92731 whole entry): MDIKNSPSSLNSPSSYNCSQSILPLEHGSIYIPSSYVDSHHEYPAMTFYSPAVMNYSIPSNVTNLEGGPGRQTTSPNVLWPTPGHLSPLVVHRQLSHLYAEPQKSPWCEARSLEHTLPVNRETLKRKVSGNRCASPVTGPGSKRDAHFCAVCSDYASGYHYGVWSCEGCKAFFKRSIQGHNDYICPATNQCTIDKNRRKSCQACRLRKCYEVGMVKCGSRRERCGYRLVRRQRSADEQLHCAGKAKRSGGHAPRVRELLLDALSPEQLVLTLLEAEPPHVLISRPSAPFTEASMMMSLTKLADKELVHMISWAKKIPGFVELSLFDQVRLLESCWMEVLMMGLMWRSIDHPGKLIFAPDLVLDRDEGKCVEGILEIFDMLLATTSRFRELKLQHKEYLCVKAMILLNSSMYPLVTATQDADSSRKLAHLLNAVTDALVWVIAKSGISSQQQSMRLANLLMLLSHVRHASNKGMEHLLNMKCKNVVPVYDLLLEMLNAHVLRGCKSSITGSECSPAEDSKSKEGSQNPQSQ
Activity [1],Activity [2],SMILES
-0.4%,0.5%,CS(C)=C(C(=O)Cc1ccccc1)C(=O)Cc1ccccc1
9.1%,34.2%,"Oc1ccc(CC2CC(CCc3ccccc3)=NO2)cc1 (single isomer, unassigned; 69a)"
5.8%,-1.2%,CS(C)=C(C(=O)Cc1ccccc1)C(=O)c1ccccc1
-0.5%,4.3%,"COc1ccccc1CC(=O)CC(Cc1ccc2ccccc2c1)OC (single isomer, unassigned; 66b)"
25.8%,38.1%,COC(CCc1ccccc1)CC(=O)c1ccccc1 (configuration not stated)
9.8%,16.4%,"c1ccc(CCC2=NOC(c3ccccc3)C2)cc1 (single isomer, unassigned; 12a)"
20.5%,78.8%,"O=C(CCc1ccccc1)CC(O)c1ccccc1 (single isomer, unassigned; 23a)"
2%,14.8%,COc1cc2ccccc2cc1CC(CC(=O)Cc1ccc2ccccc2c1)OC (configuration not stated)
30.5%,39.7%,"Oc1ccccc1CCC1=NOC(Cc2ccccc2)C1 (single isomer, unassigned)"
-7.1%,2.2%,O=C(CCCc1ccccc1)CC(O)CCc1ccccc1 (configuration not stated)
16.9%,5.3%,O=C(CC(O)Cc1ccccc1)c1ccccc1 (configuration not stated)
1.2%,1.3%,"COc1ccc(CC(O)CC(=O)CCc2ccccc2)cc1 (single isomer, unassigned; 54b)"
0.2%,3.4%,"c1ccc(CCC2=NOC(CCc3ccccc3)C2)cc1 (single isomer, unassigned; 18a)"
5.1%,28.1%,"c1ccc(CCCC2=NOC(Cc3ccccc3)C2)cc1 (single isomer, unassigned)"
10.6%,0.8%,"COc1ccc(CC2CC(CCc3ccccc3)=NO2)cc1 (single isomer, unassigned; 50a)"
-6%,1.1%,"c1ccc(CCC2CC(c3ccccc3)=NO2)cc1 (single isomer, unassigned; 10b)"
6.5%,17.2%,"c1ccc(CCC2=NOC(Cc3cccc4ccccc34)C2)cc1 (single isomer, unassigned; 52b)"
17.2% and -3.1%,–,c1ccc(CCCC2=NOC(c3ccccc3)C2)cc1 (configuration not stated)
0.2%,12%,COC(CCc1ccccc1)CC(=O)Cc1ccccc1 (configuration not stated)
0.3%,0.3%,"COc1ccccc1CC(CC(=O)Cc1ccc2ccccc2c1)OC (single isomer, unassigned)"
0.6%,6.2%,"Oc1ccc(CC2CC(CCc3ccccc3O)=NO2)cc1 (single isomer, unassigned; 75b)"
19.5%,14.5%,COC(CCc1ccccc1)CC(=O)CCc1ccccc1 (configuration not stated)
30.4%,24.5%,COC(CC(=O)CCCc1ccccc1)Cc1ccccc1 (configuration not stated)
-0.2%,0.6%,"COc1ccccc1CC(=O)CC(Cc1cccc2ccccc12)OC (single isomer, unassigned; 63b)"

Activity [1],Activity [2],SMILES
1.1%,68.4%,"c1ccc(CCC2=NOC(Cc3ccccc3)C2)cc1 (single isomer, unassigned)"
11.2%,99.2%,Fc1ccc(CC2CC(CCc3ccccc3)=NO2)cc1 (configuration not stated)
4.4%,5.7%,Oc1ccc(CCC2=NOC(Cc3ccc(F)cc3)C2)cc1 (configuration not stated)
8.2%,22.3%,"c1ccc(CCC2=NOC(Cc3ccc4ccccc4c3)C2)cc1 (single isomer, unassigned; 53a)"
143%,171%,Oc1ccc(CCC2=NOC(Cc3ccccc3)C2)cc1 (configuration not stated)
2.8%,25.3%,"O=C(CCc1ccccc1)CC(O)c1ccccc1 (single isomer, unassigned; 23b)"
13.6%,31.3%,c1ccc(CCCC2=NOC(Cc3ccccc3)C2)cc1 (configuration not stated)
-1.7%,3.7%,CS(C)=C(C(=O)CCCc1ccccc1)C(=O)Cc1ccccc1
12.8% and 6.6%,–,c1ccc(CC2CC(c3ccccc3)=NO2)cc1 (configuration not stated)
4.2%,27.7%,O=C(CCCc1ccccc1)CC(=O)Cc1ccccc1
11.2%,33.1%,COC(CC(=O)CCc1ccccc1)Cc1ccc(F)cc1 (configuration not stated)
1.3%,38.2%,c1ccc(CCC2=NOC(Cc3ccccc3)C2)cc1 (configuration not stated)
3.3%,-2.5%,CS(C)=C(C(=O)CCc1ccccc1)C(=O)c1ccccc1
6.7%,19.2%,"Oc1cccc(CCC2=NOC(Cc3ccccc3)C2)c1 (single isomer, unassigned)"
0.3%,0%,"c1ccc(CC2=NOC(Cc3ccccc3)C2)cc1 (single isomer, unassigned; 14b)"
-14.6%,3.1%,COC(CCc1ccccc1)CC(=O)CCCc1ccccc1 (configuration not stated)
1.3%,9.9%,COC(CC(=O)CCc1ccccc1)Cc1ccccc1 (configuration not stated)
9.7%,5.4%,O=C(CC(=O)c1ccccc1)Cc1ccccc1
10.5%,34.1%,"c1ccc(CCC2=NOC(Cc3cccc4ccccc34)C2)cc1 (single isomer, unassigned; 52a)"
0.2%,4.3%,O=C(Cc1ccccc1)CC(O)CCc1ccccc1 (configuration not stated)
0%,0%,"COc1ccccc1CC(=O)CC(Cc1cccc2ccccc12)OC (single isomer, unassigned; 63a)"
8.1%,11.2%,"c1ccc(CCC2=NOC(c3ccccc3)C2)cc1 (single isomer, unassigned; 12b)"
42.4%,105%,"Oc1ccc(CC2CC(CCc3ccccc3)=NO2)cc1 (single isomer, unassigned; 69b)"
6.4%,12.4%,"O=C(CCc1ccccc1)CC(O)Cc1ccc2ccccc2c1 (single isomer, unassigned; 57a)"

Activity [1],Activity [2],SMILES
-0.5%,4.5%,"COC(CC(=O)Cc1ccc(F)cc1)Cc1cccc2ccccc12 (single isomer, unassigned; 62b)"
41.5%,24.3%,"Oc1ccc(CCC2=NOC(Cc3ccccc3)C2)cc1 (single isomer, unassigned)"
7.4%,28.9%,"Fc1ccc(CC2CC(CCc3ccccc3)=NO2)cc1 (single isomer, unassigned)"
0.3%,1.4%,COC(CC(=O)Cc1ccccc1)Cc1ccccc1 (configuration not stated)
0.4%,12.8%,O=C(CCc1ccccc1)CC(O)Cc1ccccc1 (configuration not stated)
-0.2%,-1.3%,"c1ccc(CC2=NOC(Cc3ccccc3)C2)cc1 (single isomer, unassigned; 14a)"
15.5%,67.6%,c1ccc(CCCC2=NOC(CCc3ccccc3)C2)cc1 (configuration not stated)
4%,28.5%,COc1ccc(CC(CC(=O)CCc2ccccc2)OC)cc1 (configuration not stated)
-7.1%,0.5%,CS(C)=C(C(=O)CCc1ccccc1)C(=O)Cc1ccccc1
12.4%,30.4%,COC(CC(=O)CCc1ccccc1)Cc1ccc2ccccc2c1 (configuration not stated)
0.1%,4.3%,O=C(CC(=O)Cc1ccccc1)Cc1ccccc1
28.4%,77.8%,"Oc1ccc(CCC2=NOC(Cc3ccc(F)cc3)C2)cc1 (single isomer, unassigned)"
0.1%,0.2%,COc1ccccc1CC(CC(=O)Cc1ccc2ccccc2c1)OC (configuration not stated)
0.3%,1%,CS(C)=C(C(=O)CCc1ccccc1)C(=O)CCc1ccccc1
34.4%,19.6%,c1ccc(CC2=NOC(c3ccccc3)C2)cc1 (configuration not stated)
-0.5%,5.6%,"COC(CC(=O)Cc1cccc2ccccc12)Cc1cccc2ccccc12 (single isomer, unassigned; 64a)"
-2.5%,15.7%,Oc1cccc(CCC2=NOC(Cc3ccccc3)C2)c1 (configuration not stated)
13.2%,16.1%,"COc1ccc(CC2CC(CCc3ccccc3)=NO2)cc1 (single isomer, unassigned; 50b)"
147%,91.4%,"O=C(CCCc1ccccc1)CC(O)c1ccccc1 (single isomer, unassigned; 24a)"
8.5%,22.8%,"c1ccc(CCC2CC(c3ccccc3)=NO2)cc1 (single isomer, unassigned; 10a)"
15.4%,13%,O=C(CC(O)CCc1ccccc1)c1ccccc1 (configuration not stated)
-4.6%,0.6%,CS(C)=C(C(=O)CCCc1ccccc1)C(=O)CCc1ccccc1
2.5%,20.4%,"Oc1ccc(CC2CC(CCc3ccccc3O)=NO2)cc1 (single isomer, unassigned; 75a)"
-1.2%,4.9%,COC(CC(=O)Cc1ccccc1)c1ccccc1 (configuration not stated)
